# Laboratory results taken from ChEMBL document CHEMBL3425450, “Neuroactive Steroids. 1. Positive Allosteric Modulators of the (γ-Aminobutyric Acid)A Receptor: Structure-Activity Relationships of Heterocyclic Substitution at C-21” (J Med Chem, 2015).
# What was measured:
# [1] = target: GABA-A receptor; agonist GABA site; assay: Positive allosteric modulation of recombinant alpha1beta2gamma2 GABAA receptor (unknown origin) expressed in LTK cells assessed as potentiation of GABA-induced channel current treated for 30 s prior to GABA stimulation for 2s by Q-patch assay; format: cell-based, Homo sapiens
# [2] = target: GABA-A receptor; anion channel; assay: Displacement of [3H]TBPS from GABAA receptor in Sprague-Dawley rat brain cortical membrane after 90 mins by liquid scintillation spectrometry
# [3] = target: GABA-A receptor; agonist GABA site; assay: Positive allosteric modulation of recombinant alpha4beta3delta GABAA receptor (unknown origin) expressed in CHO cells assessed as potentiation of GABA-induced channel current treated for 30 s prior to GABA stimulation for 2s by manual patch assay; format: cell-based, Homo sapiens
# [4] = Retention time of the compound by LC-MS analysis; format: physicochemical
# Summary of the method: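 Eluents were water and acetonitrile, each with TFA, run as a 5 to 95% acetonitrile gradient over 1.5 min at 1.5 mL/min. Capillary voltage was 3.5 kV and fragmentor voltage 50 V.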
# [5] = Aqueous solubility of the compound at pH 7.4 by HPLC-MS/MS analysis; format: physicochemical; conditions: buffer
# [6] = Clearance in rat liver microsomes at 10 uM after 60 mins by HPLC-MS/MS analysis; format: ADME
# [7] = Clearance in human liver microsomes at 10 uM after 60 mins by HPLC-MS/MS analysis; format: ADME
# [8] = Clearance in mouse liver microsomes at 10 uM after 60 mins by HPLC-MS/MS analysis; format: ADME
# [9] = Lipophilicity, log D of the compound at 20 uM at pH 7.4 by HPLC-MS/MS analysis; format: physicochemical; conditions: buffer
# [10] = Oral bioavailability in Sprague-Dawley rat at 20 mg/kg by LC-MS/MS analysis; format: ADME, organism-based; conditions: in vivo
# Summary of the method: (§1)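 Rats were dosed i.v. at 5 mpk and orally at 20 mpk. Clearance and oral bioavailability were calculated from mean plasma concentrations of 2 rats.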
# [11] = Clearance in Sprague-Dawley rat at 5 mg/kg, iv and 20 mg/kg, po by LC-MS/MS analysis; format: ADME, organism-based; conditions: in vivo; summary of the method: as §1
# [12] = Ratio of drug level in brain to plasma in Sprague-Dawley rat at 5 mg/kg, iv after 30 mins by LC-MS/MS analysis; format: ADME, organism-based; parameters: dose 5 mg/kg, route intravenous; conditions: read-out: BPR
# Summary of the method: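 Brain and plasma were sampled at a single point 30 min after the i.v. 5 mpk dose. The ratio was calculated from mean concentrations of 2 rats.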
smiles,measurement,setting,value
C[C@@]1(O)CC[C@H]2[C@@H](CC[C@@H]3[C@@H]2CC[C@]2(C)[C@@H](C(=O)Cn4cnnn4)CC[C@@H]32)C1,EC50,[1],> 3000 nM
same,IC50,[2],214 nM
same,EC50,[3],2140 nM
same,Retention_time,[4],0.86 min
CC(=O)[C@H]1CC[C@H]2[C@@H]3CC[C@H]4C[C@](C)(O)CC[C@@H]4[C@H]3CC[C@]12C,EC50,[1],355 nM
same,IC50,[2],74 nM
same,solubility,[5],1 µM
same,CLhep predicted at 10 µM,[6],52.8 mL/min/kg
same,CLhep predicted at 10 µM,[7],8.33 mL/min/kg
same,CLhep predicted at 10 µM,[8],67.5 mL/min/kg
same,EC50,[3],553 nM
same,logD at 20 µM,[9],5.1
C[C@@]1(O)CC[C@H]2[C@H](CC[C@@H]3[C@@H]2CC[C@]2(C)[C@@H](C(=O)Cn4cc5c(n4)CCCC5)CC[C@@H]32)C1,EC50,[1],724 nM
same,IC50,[2],24 nM
same,solubility,[5],0.3 µM
same,CLhep predicted at 10 µM,[6],55.7 mL/min/kg
same,CLhep predicted at 10 µM,[7],10.8 mL/min/kg
same,CLhep predicted at 10 µM,[8],67.5 mL/min/kg
same,EC50,[3],178 nM
same,logD at 20 µM,[9],5.7
same,Retention_time,[4],0.93 min
C[C@@]1(O)CC[C@H]2[C@H](CC[C@@H]3[C@@H]2CC[C@]2(C)[C@@H](C(=O)Cn4ncc5ncccc54)CC[C@@H]32)C1,EC50,[1],2510 nM
same,IC50,[2],25 nM
same,EC50,[3],> 3000 nM
same,Retention_time,[4],0.85 min
C[C@@]1(O)CC[C@H]2[C@H](CC[C@@H]3[C@@H]2CC[C@]2(C)[C@@H](C(=O)Cn4cc5ccccc5n4)CC[C@@H]32)C1,EC50,[1],1900 nM
same,IC50,[2],11 nM
same,EC50,[3],2520 nM
same,Retention_time,[4],0.92 min
C[C@@]1(O)CC[C@H]2[C@H](CC[C@@H]3[C@@H]2CC[C@]2(C)[C@@H](C(=O)Cn4cnnn4)CC[C@@H]32)C1,EC50,[1],2200 nM
same,IC50,[2],69 nM
same,EC50,[3],394 nM
same,Retention_time,[4],0.84 min
C[C@@]1(O)CC[C@H]2[C@H](CC[C@@H]3[C@@H]2CC[C@]2(C)[C@@H](C(=O)Cn4ncc5cccnc54)CC[C@@H]32)C1,EC50,[1],1750 nM
same,IC50,[2],16 nM
same,EC50,[3],1870 nM
same,Retention_time,[4],0.9 min
C[C@@]1(O)CC[C@H]2[C@H](CC[C@@H]3[C@@H]2CC[C@]2(C)[C@@H](C(=O)Cn4ccnc4)CC[C@@H]32)C1,EC50,[1],> 3000 nM
same,IC50,[2],21 nM
same,EC50,[3],3130 nM
same,Retention_time,[4],0.76 min
C[C@@]1(O)CC[C@H]2[C@H](CC[C@@H]3[C@@H]2CC[C@]2(C)[C@@H](C(=O)Cn4ncc5ccccc54)CC[C@@H]32)C1,EC50,[1],1530 nM
same,IC50,[2],15 nM
same,EC50,[3],508 nM
same,Retention_time,[4],0.95 min
C[C@@]1(O)CC[C@H]2[C@@H](CC[C@@H]3[C@@H]2CC[C@]2(C)[C@@H](C(=O)Cn4nccn4)CC[C@@H]32)C1,EC50,[1],592 nM
same,IC50,[2],54 nM
same,EC50,[3],1420 nM
same,Retention_time,[4],0.889 min
CC(=O)[C@H]1CC[C@H]2[C@@H]3CC[C@H]4C[C@](C)(O)CC[C@]4(C)[C@H]3CC[C@]12C [GANAXOLONE],EC50,[1],266 nM
same,IC50,[2],42 nM
same,solubility,[5],0.7 µM
same,CLhep predicted at 10 µM,[6],55.7 mL/min/kg
same,bioavailability,[10],10%
same,CLhep predicted at 10 µM,[7],6.5 mL/min/kg
same,CLhep predicted at 10 µM,[8],67.5 mL/min/kg
same,clearance,[11],51.7 mL/min/kg
same,EC50,[3],103 nM
same,Kp at 0.5 h,[12],4
same,logD at 20 µM,[9],5.3
CC(=O)[C@H]1CC[C@H]2[C@@H]3CC[C@@H]4C[C@](C)(O)CC[C@@H]4[C@H]3CC[C@]12C,EC50,[1],371 nM
same,IC50,[2],55 nM
same,EC50,[3],119 nM
C[C@@]1(O)CC[C@H]2[C@@H](CC[C@@H]3[C@@H]2CC[C@]2(C)[C@@H](C(=O)CN4CCCC4)CC[C@@H]32)C1,IC50,[2],2890 nM
same,Retention_time,[4],0.77 min
C[C@@]1(O)CC[C@H]2[C@H](CC[C@@H]3[C@@H]2CC[C@]2(C)[C@@H](C(=O)Cn4ncnn4)CC[C@@H]32)C1,EC50,[1],1150 nM
same,IC50,[2],6 nM
same,solubility,[5],2.5 µM
same,CLhep predicted at 10 µM,[6],39.3 mL/min/kg
same,bioavailability,[10],41%
same,CLhep predicted at 10 µM,[7],5.5 mL/min/kg
same,CLhep predicted at 10 µM,[8],67.5 mL/min/kg
same,clearance,[11],18.3 mL/min/kg
same,EC50,[3],345 nM
same,Kp at 0.5 h,[12],2.3
same,logD at 20 µM,[9],4.5
same,Retention_time,[4],0.87 min
C[C@@]1(O)CC[C@H]2[C@H](CC[C@@H]3[C@@H]2CC[C@]2(C)[C@@H](C(=O)Cn4cc5cnccc5n4)CC[C@@H]32)C1,EC50,[1],> 3000 nM
same,IC50,[2],24 nM
same,EC50,[3],1350 nM
same,Retention_time,[4],1.06 min
C[C@@]1(O)CC[C@H]2[C@H](CC[C@@H]3[C@@H]2CC[C@]2(C)[C@@H](C(=O)Cn4cccn4)CC[C@@H]32)C1,EC50,[1],945 nM
same,IC50,[2],32 nM
same,EC50,[3],1460 nM
same,Retention_time,[4],0.88 min
C[C@@]1(O)CC[C@H]2[C@H](CC[C@@H]3[C@@H]2CC[C@]2(C)[C@@H](C(=O)CN4CCCC4)CC[C@@H]32)C1,IC50,[2],1290 nM
same,Retention_time,[4],0.745 min
C[C@@]1(O)CC[C@H]2[C@@H](CC[C@@H]3[C@@H]2CC[C@]2(C)[C@@H](C(=O)Cn4cccn4)CC[C@@H]32)C1,EC50,[1],> 3000 nM
same,IC50,[2],149 nM
same,EC50,[3],1150 nM
same,Retention_time,[4],0.89 min
C[C@@]1(O)CC[C@H]2[C@H](CC[C@@H]3[C@@H]2CC[C@]2(C)[C@@H](C(=O)Cn4ncc5ccncc54)CC[C@@H]32)C1,EC50,[1],> 3000 nM
same,IC50,[2],17 nM
same,EC50,[3],> 3000 nM
same,Retention_time,[4],0.8 min
C[C@@]1(O)CC[C@H]2[C@H](CC[C@@H]3[C@@H]2CC[C@]2(C)[C@@H](C(=O)Cn4nccn4)CC[C@@H]32)C1,EC50,[1],125 nM
same,IC50,[2],11 nM
same,solubility,[5],7.3 µM
same,CLhep predicted at 10 µM,[6],45 mL/min/kg
same,bioavailability,[10],27%
same,CLhep predicted at 10 µM,[7],3.17 mL/min/kg
same,CLhep predicted at 10 µM,[8],67.5 mL/min/kg
same,clearance,[11],38.3 mL/min/kg
same,EC50,[3],240 nM
same,Kp at 0.5 h,[12],1.8
same,logD at 20 µM,[9],4.6
same,Retention_time,[4],0.87 min
C[C@@]1(O)CC[C@H]2[C@H](CC[C@@H]3[C@@H]2CC[C@]2(C)[C@@H](C(=O)Cn4ccnn4)CC[C@@H]32)C1,EC50,[1],1840 nM
same,IC50,[2],27 nM
same,EC50,[3],1830 nM
same,Retention_time,[4],0.84 min
C[C@@]1(O)CC[C@H]2[C@H](CC[C@@H]3[C@@H]2CC[C@]2(C)[C@@H](C(=O)Cn4ncc5c4CCCC5)CC[C@@H]32)C1,EC50,[1],1490 nM
same,IC50,[2],50 nM
same,EC50,[3],> 3000 nM
same,Retention_time,[4],0.94 min
C[C@@]1(O)CC[C@H]2[C@H](CC[C@@H]3[C@@H]2CC[C@]2(C)[C@@H](C(=O)Cn4cncn4)CC[C@@H]32)C1,EC50,[1],> 3000 nM
same,IC50,[2],140 nM
same,EC50,[3],> 3000 nM
same,Retention_time,[4],0.829 min
CC(=O)[C@H]1CC[C@H]2[C@@H]3CC[C@H]4C[C@H](O)CC[C@]4(C)[C@H]3CC[C@]12C [BREXANOLONE],EC50,[1],237 nM
same,IC50,[2],22 nM
same,solubility,[5],3.3 µM
same,CLhep predicted at 10 µM,[6],55.7 mL/min/kg
same,bioavailability,[10],2.3%
same,CLhep predicted at 10 µM,[7],8.33 mL/min/kg
same,CLhep predicted at 10 µM,[8],67.5 mL/min/kg
same,clearance,[11],80 mL/min/kg
same,EC50,[3],75.5 nM
same,Kp at 0.5 h,[12],1.8
same,logD at 20 µM,[9],4.9
C[C@@]1(O)CC[C@H]2[C@H](CC[C@@H]3[C@@H]2CC[C@]2(C)[C@@H](C(=O)Cn4cc5cccnc5n4)CC[C@@H]32)C1,EC50,[1],> 3000 nM
same,IC50,[2],42 nM
same,EC50,[3],1020 nM
same,Retention_time,[4],0.8 min
C[C@@]1(O)CC[C@H]2[C@@H](CC[C@@H]3[C@@H]2CC[C@]2(C)[C@@H](C(=O)Cn4ccnc4)CC[C@@H]32)C1,EC50,[1],> 3000 nM
same,IC50,[2],108 nM
same,EC50,[3],> 3000 nM
same,Retention_time,[4],0.76 min
C[C@@]1(O)CC[C@H]2[C@H](CC[C@@H]3[C@@H]2CC[C@]2(C)[C@@H](C(=O)Cn4ncc5cnccc54)CC[C@@H]32)C1,EC50,[1],> 3000 nM
same,IC50,[2],33 nM
same,EC50,[3],1400 nM
same,Retention_time,[4],0.75 min
C[C@@]1(O)CC[C@H]2[C@@H](CC[C@@H]3[C@@H]2CC[C@]2(C)[C@@H](C(=O)Cn4cncn4)CC[C@@H]32)C1,EC50,[1],> 3000 nM
same,IC50,[2],174 nM
same,EC50,[3],781 nM
same,Retention_time,[4],0.84 min
C[C@@]1(O)CC[C@H]2[C@@H](CC[C@@H]3[C@@H]2CC[C@]2(C)[C@@H](C(=O)Cn4ncnn4)CC[C@@H]32)C1,EC50,[1],945 nM
same,IC50,[2],31 nM
same,solubility,[5],0.9 µM
same,CLhep predicted at 10 µM,[6],14.3 mL/min/kg
same,bioavailability,[10],67%
same,CLhep predicted at 10 µM,[7],1.67 mL/min/kg
same,CLhep predicted at 10 µM,[8],33.8 mL/min/kg
same,clearance,[11],8.33 mL/min/kg
same,EC50,[3],292 nM
same,Kp at 0.5 h,[12],2
same,logD at 20 µM,[9],4.5
same,Retention_time,[4],0.88 min
C[C@@]1(O)CC[C@H]2[C@@H](CC[C@@H]3[C@@H]2CC[C@]2(C)[C@@H](C(=O)Cn4ccnn4)CC[C@@H]32)C1,EC50,[1],2740 nM
same,IC50,[2],102 nM
same,EC50,[3],1320 nM
same,Retention_time,[4],0.85 min
